Here are results for 28 compounds from ChEMBL document CHEMBL1147233, “Chemistry and structure-activity relationship of HIV-1 integrase inhibitor integracide B and related natural products” (J Nat Prod, 2003).

Structures are written as SMILES.

Test [1] deals with T1, Human immunodeficiency virus type 1 integrase (Human immunodeficiency virus 1, UniProt Q7ZJM1). The test can be described thus: Inhibition of recombinant HIV1 integrase using unprocessed donor DNA by coupled assay. Summed up:
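Unprocessed donor DNA and inhibitor incubated with recombinant integrase together for 30 min, then target DNA added; strand-transfer product measured. Final DMSO 10%. IC50 from serial 2-fold dilutions in duplicate or triplicate; values without error limits are the average of these.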

Test [2] has as its target T1, Human immunodeficiency virus type 1 integrase. The test can be described thus: Inhibition of recombinant HIV1 integrase using preprocessed donor DNA treated after washing excess enzyme by strand transfer assay. In a few lines: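 Integrase preincubated with preprocessed donor DNA, unbound enzyme washed off, then target DNA and inhibitor added together. Strand transfer product measured. Final DMSO 10%. IC50 from serial 2-fold dilutions run in duplicate or triplicate; values without error limits are the average of these.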

In test [3] the target is Type II restriction enzyme EcoRI (Escherichia coli, UniProt P00642). As to the kind of experiment: Inhibition of Escherichia coli ECOR1.
Sequence of Type II restriction enzyme EcoRI (P00642 whole entry): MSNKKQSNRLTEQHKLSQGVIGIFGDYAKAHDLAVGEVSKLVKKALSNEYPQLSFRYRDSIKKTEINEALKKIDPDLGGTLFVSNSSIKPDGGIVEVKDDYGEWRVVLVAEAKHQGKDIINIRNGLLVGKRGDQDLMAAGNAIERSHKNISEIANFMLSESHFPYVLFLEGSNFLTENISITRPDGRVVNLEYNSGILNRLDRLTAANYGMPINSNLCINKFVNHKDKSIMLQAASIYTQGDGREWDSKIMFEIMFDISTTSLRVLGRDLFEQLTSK
Test [4] is described as follows: Inhibition of DNAse.

T1 sequence (Q7ZJM1 whole entry): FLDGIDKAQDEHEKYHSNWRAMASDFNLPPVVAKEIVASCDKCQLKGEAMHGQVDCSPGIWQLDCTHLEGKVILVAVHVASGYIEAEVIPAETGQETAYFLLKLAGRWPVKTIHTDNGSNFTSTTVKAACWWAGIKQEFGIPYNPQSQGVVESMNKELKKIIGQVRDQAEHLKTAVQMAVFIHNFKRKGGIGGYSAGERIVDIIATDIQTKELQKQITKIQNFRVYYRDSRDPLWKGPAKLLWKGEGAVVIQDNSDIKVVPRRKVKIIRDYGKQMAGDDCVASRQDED

Take `C=C(CC[C@@H](C)[C@H]1CC=C2C3=C([C@@H](O)[C@H](OC(C)=O)[C@@]21C)[C@@]1(C)C[C@@H](OC(=O)CCC(=O)OC)[C@H](O)C(C)(C)[C@@H]1CC3)C(C)C`: the IC50 in test [1], in test [2], in test [3] and in test [4] was greater than 50 µM in each case.
On to `C=C(CC[C@@H](C)[C@H]1CC=C2C3=C([C@@H](O)[C@H](OC(C)=O)[C@@]21C)[C@@]1(C)C[C@@H](OC(=O)CN)[C@H](OC(=O)CN)C(C)(C)[C@@H]1CC3)C(C)C`, for which the IC50 (commonly the concentration that inhibits the measured activity by half) in test [1] was 1.7 µM; in test [2], 11.5 µM; in test [3] it was greater than 50 µM; in test [4] it was 47 µM.
Taken in the same sequence, the figures for `C=C(CC[C@@H](C)[C@H]1CC=C2C3=C([C@@H](O)[C@H](OC(C)=O)[C@@]21C)[C@@]1(C)C[C@@H](O)[C@H](OC(=O)CN)C(C)(C)[C@@H]1CC3)C(C)C` were 18 µM, greater than 50 µM, greater than 50 µM and greater than 50 µM.
With `C=C(CC[C@@H](C)[C@H]1CC=C2C3=C([C@@H](O)[C@H](OC(C)=O)[C@@]21C)[C@@]1(C)C[C@@H](OC(=O)CNC(=O)OCC2c4ccccc4-c4ccccc42)[C@H](O)C(C)(C)[C@@H]1CC3)C(C)C`, the IC50 in test [1], in test [2], in test [3] and in test [4] was greater than 50 µM in each case.
Consider `C=C(CC[C@@H](C)[C@H]1CC=C2C3=C([C@@H](O)[C@H](OC(C)=O)[C@@]21C)[C@@]1(C)C[C@@H](OC(=O)CNC(=O)OCC2c4ccccc4-c4ccccc42)[C@H](OC(=O)CNC(=O)OCC2c4ccccc4-c4ccccc42)C(C)(C)[C@@H]1CC3)C(C)C`, for which the IC50 in test [1], in test [2], in test [3] and in test [4] was greater than 50 µM throughout.
`C=C(CC[C@@H](C)[C@H]1CC=C2C3=C([C@@H](O)[C@H](OC(C)=O)[C@@]21C)[C@@]1(C)C[C@@H](OC(=O)CNC(=O)OC(C)(C)C)[C@H](OC(=O)CNC(=O)OC(C)(C)C)C(C)(C)[C@@H]1CC3)C(C)C`: the half-maximal inhibitory concentration (IC50) in test [1], in test [2], in test [3] and in test [4] was greater than 50 µM in each case.
In the case of `C=C(CC[C@@H](C)[C@H]1CC=C2C3=C([C@@H](O)[C@H](OC(C)=O)[C@@]21C)[C@@]1(C)C[C@@H](O)[C@H](OC(=O)CCC(=O)OC)C(C)(C)[C@@H]1CC3)C(C)C`, the IC50 in test [1], in test [2], in test [3] and in test [4] was greater than 50 µM in each case.
For `C=C(CC[C@@H](C)[C@H]1CC=C2C3=C([C@@H](O)[C@H](OC(C)=O)[C@@]21C)[C@@]1(C)C[C@@H](OC(=O)c2ccccc2)[C@H](OC(=O)c2ccccc2)C(C)(C)[C@@H]1CC3)C(C)C`, the half-maximal inhibitory concentration (IC50) is greater than 69 µM in test [1], greater than 69 µM in test [2], greater than 50 µM in test [3] and greater than 50 µM in test [4].
In the case of `C=C(CC[C@@H](C)[C@H]1CC=C2C3=C([C@@H](O)[C@H](OC(C)=O)[C@@]21C)[C@@]1(C)CC[C@H](OS(=O)(=O)O)C(C)(C)[C@@H]1CC3)C(C)C`, the IC50 in test [1] was 3.1 µM; in test [2] it was 4.8 µM; in test [3] it was greater than 50 µM; in test [4], greater than 50 µM.
As to `C=C(CC[C@@H](C)[C@H]1CC=C2C3=C([C@@H](O)[C@H](OC(C)=O)[C@@]21C)[C@@]1(C)C[C@H]2OC(C)(C)O[C@@H]2C(C)(C)[C@@H]1CC3)C(C)C`, the IC50 in test [1], in test [2], in test [3] and in test [4] was greater than 50 µM each time.
Turning to `C=C(CC[C@@H](C)[C@H]1CC=C2C3=C([C@@H](O)[C@H](OC(C)=O)[C@@]21C)[C@@]1(C)C[C@@H](OC(=O)CNC(=O)OC(C)(C)C)[C@H](O)C(C)(C)[C@@H]1CC3)C(C)C`, the IC50 in test [1], in test [2], in test [3] and in test [4] was greater than 50 µM in each case.
As for `C=C(CC[C@@H](C)[C@H]1CC=C2C3=C(C(=O)[C@H](OC(C)=O)[C@@]21C)[C@@]1(C)C[C@@H](O)[C@H](O)C(C)(C)[C@@H]1CC3)C(C)C`, the IC50 is 75 µM in test [1], greater than 100 µM in test [2], greater than 50 µM in test [3] and greater than 50 µM in test [4].
Regarding `C=C(CC[C@@H](C)[C@H]1C[C@H](OC)c2c3c(cc(C)c21)[C@@]1(C)C[C@@H](O)[C@H](O)C(C)(C)[C@@H]1CC3)C(C)C`, the 50% inhibitory concentration (IC50) in test [1] is 50 µM; in test [2], greater than 100 µM; in test [3], greater than 50 µM; in test [4], greater than 50 µM.
For `C=C(CC[C@@H](C)[C@H]1C[C@@H](OC)c2c3c(cc(C)c21)[C@@]1(C)C[C@@H](O)[C@H](O)C(C)(C)[C@@H]1CC3)C(C)C`, the IC50 is 50 µM in test [1], greater than 100 µM in test [2], greater than 50 µM in test [3] and greater than 50 µM in test [4].
For `C=C(CC[C@@H](C)[C@H]1CC(=O)C2=C3CC[C@H]4C(C)(C)[C@@H](O)[C@H](O)C[C@]4(C)C3=C[C@H](OC(C)=O)[C@@]21C)C(C)C`, the IC50 in test [1] is 25 µM; in test [2], 40 µM; in test [3], greater than 50 µM; in test [4], greater than 50 µM.
Regarding `C=C(CC[C@@H](C)[C@H]1CC=C2C3=C([C@@H](O)[C@H](OC(C)=O)[C@@]21C)[C@@]1(C)C[C@@H]2O[C@@H]2C(C)(C)[C@@H]1CC3)C(C)C`, the IC50 in test [1], in test [2], in test [3] and in test [4] was greater than 50 µM each time.
With `COC(=O)C[C@@](C)(O)CC(=O)O[C@@H]1C[C@]2(C)C3=C(CC[C@H]2C(C)(C)C1=O)[C@]1(C)CC[C@H]([C@H](C)CCC(O)C(C)(C)O)[C@@]1(C)CC3` (some centres not stated), the IC50 is 70 µM in test [1], greater than 100 µM in test [2], greater than 50 µM in test [3] and greater than 50 µM in test [4].
As for `C=C(CC[C@@H](C)[C@H]1CC=C2C3=C([C@@H](O)[C@H](OC(C)=O)[C@@]21C)[C@@]1(C)C[C@@H](OC(=O)CN)[C@H](O)C(C)(C)[C@@H]1CC3)C(C)C`, the IC50 in test [1] is 23 µM; in test [2] it was greater than 50 µM; in test [3], greater than 50 µM; in test [4] it was greater than 50 µM.
Take `C=C(CC[C@@H](C)[C@H]1CC=C2C3=C([C@@H](O)[C@H](OC(C)=O)[C@@]21C)[C@@]1(C)C[C@@H](OCOC)[C@H](O)C(C)(C)[C@@H]1CC3)C(C)C`: the IC50 in test [1] is greater than 80 µM; in test [2], greater than 80 µM; in test [3], greater than 50 µM; in test [4] it was greater than 50 µM.
Turning to `C=C(CC[C@@H](C)[C@H]1CC=C2C3=C([C@@H](O)[C@H](OC(C)=O)[C@@]21C)[C@@]1(C)C[C@@H](O)[C@H](OCOC)C(C)(C)[C@@H]1CC3)C(C)C`, the IC50 in test [1] was greater than 80 µM; in test [2], greater than 80 µM; in test [3] it was greater than 50 µM; in test [4], greater than 50 µM.
On to `C=C(CC[C@@H](C)[C@H]1CC=C2C3=C([C@@H](O)[C@H](OC(C)=O)[C@@]21C)[C@@]1(C)C[C@@H](OC(=O)CCC(=O)NO)[C@H](O)C(C)(C)[C@@H]1CC3)C(C)C`, for which the IC50 in test [1] is 8 µM; in test [2] it was greater than 50 µM; in test [3], greater than 50 µM; in test [4], greater than 50 µM.
As to `C=C(CC[C@@H](C)[C@H]1CC=C2C3=C([C@@H](O)[C@H](OC(C)=O)[C@@]21C)[C@@]1(C)C[C@@H](O)[C@H](OC(=O)c2ccccc2)C(C)(C)[C@@H]1CC3)C(C)C`, the IC50 in test [1] was greater than 80 µM; in test [2], greater than 80 µM; in test [3], greater than 50 µM; in test [4], greater than 50 µM.
Turning to `C=C(CC[C@@H](C)[C@H]1CC=C2C3=C([C@@H](OC(C)=O)[C@H](OC(C)=O)[C@@]21C)[C@@]1(C)C[C@@H](OC(C)=O)[C@H](OC(C)=O)C(C)(C)[C@@H]1CC3)C(C)C`, the IC50 in test [1], in test [2], in test [3] and in test [4] was greater than 50 µM each time.
Consider `C=C(CC[C@@H](C)[C@H]1CC=C2C3=C([C@@H](O)[C@H](OC(C)=O)[C@@]21C)[C@@]1(C)C[C@@H](OC(=O)c2ccccc2)[C@H](O)C(C)(C)[C@@H]1CC3)C(C)C`, for which the IC50 in test [1] is greater than 80 µM; in test [2], greater than 80 µM; in test [3], greater than 50 µM; in test [4], greater than 50 µM.
On to `C=C(CC[C@@H](C)[C@H]1CC=C2C3=C([C@@H](O)[C@H](OC(C)=O)[C@@]21C)[C@@]1(C)C[C@@H](OCOC)[C@H](OCOC)C(C)(C)[C@@H]1CC3)C(C)C`, for which the IC50 in test [1] is greater than 80 µM; in test [2] it was greater than 80 µM; in test [3] it was greater than 50 µM; in test [4], greater than 50 µM.
With `C=C(CC[C@@H](C)[C@H]1CC=C2C3=C([C@@H](O)[C@H](O)[C@@]21C)[C@@]1(C)C[C@@H](O)[C@H](O)C(C)(C)[C@@H]1CC3)C(C)C`, the concentration for half-maximal inhibition (IC50) in test [1] was 48 µM; in test [2], greater than 50 µM; in test [3], greater than 50 µM; in test [4], greater than 50 µM.
In the case of `C[C@H](CCC(O)C(C)(C)O)[C@H]1CC[C@@]2(C)C3=C(CC[C@]12C)[C@@]1(C)C[C@@H](OC(=O)CC(C)(O)CC(=O)O)C(=O)C(C)(C)[C@@H]1CC3` (some centres not stated) [CLAVARIC ACID], the IC50 in test [1] was 47 µM; in test [2], 85 µM; in test [3] it was greater than 50 µM; in test [4] it was greater than 50 µM.
Turning to `C[C@H](CCC(O)C(C)(C)O)[C@H]1CC[C@@]2(C)C3=C(CC[C@]12C)[C@@]1(C)C[C@@H](O)C(=O)C(C)(C)[C@@H]1CC3` (some centres not stated) [CLAVARINONE], the IC50 is 68 µM in test [1], greater than 100 µM in test [2], greater than 50 µM in test [3] and greater than 50 µM in test [4].
